Source: ChEMBL document CHEMBL1138555, “N-acylated and N,N'-diacylated imidazolidine-2-thione derivatives and N,N'-diacylated tetrahydropyrimidine-2(1H)-thione analogues: synthesis and antiproliferative activity” (Eur J Med Chem, 2009)

How the values were obtained:
OVCAR-3 = experiment: Growth inhibition of human OVCAR-3 cells after 48 hrs by sulforhodamine B assay; assay type: functional; settings: OVCAR-3, 48 h
In short: (§1)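 NCI screen panel. Five 10-fold concentrations from 10^-4 to 10^-8 M. Exposure for the last 48 h of a 72 h incubation. Growth estimated by sulforhodamine B protein assay. GI50 is the concentration giving 50% growth inhibition. Where that level was not reached or was exceeded, the value is given as above or below the highest or lowest concentration tested.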

DU-145 = experiment: Growth inhibition of human DU145 cells after 48 hrs by sulforhodamine B assay; assay type: functional; settings: DU-145, 48 h; in short: as §1
SF-539 = experiment: Growth inhibition of human SF539 cells after 48 hrs by sulforhodamine B assay; assay type: functional; settings: SF-539, 48 h; in short: as §1
MCF7 = experiment: Growth inhibition of human MCF7 cells after 48 hrs by sulforhodamine B assay; assay type: functional; settings: MCF7, 48 h; in short: as §1
IGROV-1 = experiment: Growth inhibition of human IGROV1 cells after 48 hrs by sulforhodamine B assay; assay type: functional; settings: IGROV-1, 48 h; in short: as §1
BT-549 = experiment: Growth inhibition of human BT549 cells after 48 hrs by sulforhodamine B assay; assay type: functional; settings: BT-549, 48 h; in short: as §1
NCI-H23 = experiment: Growth inhibition of human NCI-H23 cells after 48 hrs by sulforhodamine B assay; assay type: functional; settings: NCI-H23, 48 h; in short: as §1
HCT-15 = experiment: Growth inhibition of human HCT15 cells after 48 hrs by sulforhodamine B assay; assay type: functional; settings: HCT-15, 48 h; in short: as §1
SF-268 = experiment: Growth inhibition of human SF268 cells after 48 hrs by sulforhodamine B assay; assay type: functional; settings: SF-268, 48 h; in short: as §1
SW-620 = experiment: Growth inhibition of human SW620 cells after 48 hrs by sulforhodamine B assay; assay type: functional; settings: SW-620, 48 h
In short: (§2)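 NCI in vitro panel screen. Compounds tested at five 10-fold dilutions, 10^-4 to 10^-8 M. Cells in 96-well plates were exposed for the last 48 h of a 72 h incubation. Viability/growth was read by sulforhodamine B protein assay. GI50 is the concentration giving 50% growth inhibition. Values beyond the tested range are reported as greater or less than the maximum or minimum concentration.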

UACC-62 = experiment: Growth inhibition of human UACC62 cells after 48 hrs by sulforhodamine B assay; assay type: functional; settings: UACC-62, 48 h; in short: as §2
OVCAR-4 = experiment: Growth inhibition of human OVCAR4 cells after 48 hrs by sulforhodamine B assay; assay type: functional; settings: OVCAR-4, 48 h; in short: as §1
KM12 = experiment: Growth inhibition of human KM12 cells after 48 hrs by sulforhodamine B assay; assay type: functional; settings: KM12, 48 h; in short: as §1
PC-3 = experiment: Growth inhibition of human PC3 cells after 48 hrs by sulforhodamine B assay; assay type: functional; settings: PC-3, 48 h; in short: as §1
LOX IMVI = experiment: Growth inhibition of human LOXIMVI cells after 48 hrs by sulforhodamine B assay; assay type: functional; in short: as §1
K562 = experiment: Growth inhibition of human K562 cells after 48 hrs by sulforhodamine B assay; assay type: functional; settings: K562, 48 h; in short: as §1
U-251 = experiment: Growth inhibition of human U251 cells after 48 hrs by sulforhodamine B assay; assay type: functional; settings: U-251, 48 h; in short: as §2
MDA-MB-435 = experiment: Growth inhibition of human MDA-MB-435 cells after 48 hrs by sulforhodamine B assay; assay type: functional; settings: MDA-MB-435, 48 h; in short: as §1
NCI-H322M = experiment: Growth inhibition of human NCI-H322M cells after 48 hrs by sulforhodamine B assay; assay type: functional; in short: as §1
SNB-75 = experiment: Growth inhibition of human SNB75 cells after 48 hrs by sulforhodamine B assay; assay type: functional; settings: SNB-75, 48 h; in short: as §2
OVCAR-8 = experiment: Growth inhibition of human OVCAR8 cells after 48 hrs by sulforhodamine B assay; assay type: functional; settings: OVCAR-8, 48 h; in short: as §1
HL-60(TB) = experiment: Growth inhibition of human HL-60(TB) cells after 48 hrs by sulforhodamine B assay; assay type: functional; settings: HL-60, 48 h
In short: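 NCI 60-cell-line screen protocol: cells exposed to compound at five 10-fold dilutions from 10^-4 to 10^-8 M for the last 48 h of a 72 h incubation. Sulforhodamine B protein assay estimated viability/growth. GI50 (50% growth inhibition) derived; where not reached or exceeded, reported as greater or less than the highest or lowest concentration tested.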

HOP-92 = experiment: Growth inhibition of human HOP92 cells after 48 hrs by sulforhodamine B assay; assay type: functional; settings: HOP-92, 48 h; in short: as §1
SK-MEL-5 = experiment: Growth inhibition of human SK-MEL-5 cells after 48 hrs by sulforhodamine B assay; assay type: functional; settings: SK-MEL-5, 48 h; in short: as §1
UO-31 = experiment: Growth inhibition of human UO31 cells after 48 hrs by sulforhodamine B assay; assay type: functional; settings: UO-31, 48 h; in short: as §2
COLO 205 = experiment: Growth inhibition of human COLO205 cells after 48 hrs by sulforhodamine B assay; assay type: functional; settings: COLO 205, 48 h; in short: as §1
SK-MEL-28 = experiment: Growth inhibition of human SK-MEL-28 cells after 48 hrs by sulforhodamine B assay; assay type: functional; settings: SK-MEL-28, 48 h; in short: as §1
Malme-3M = experiment: Growth inhibition of human MALME-3M cells after 48 hrs by sulforhodamine B assay; assay type: functional; in short: as §1
T47D = experiment: Growth inhibition of human T47D cells after 48 hrs by sulforhodamine B assay; assay type: functional; in short: as §2
SK-OV-3 = experiment: Growth inhibition of human SKOV3 cells after 48 hrs by sulforhodamine B assay; assay type: functional; settings: SK-OV-3, 48 h; in short: as §1
SNB-19 = experiment: Growth inhibition of human SNB19 cells after 48 hrs by sulforhodamine B assay; assay type: functional; settings: SNB-19, 48 h; in short: as §2
NCI-H460 = experiment: Growth inhibition of human NCI-H460 cells after 48 hrs by sulforhodamine B assay; assay type: functional; settings: NCI-H460, 48 h; in short: as §1
SN12C = experiment: Growth inhibition of human SN12C cells after 48 hrs by sulforhodamine B assay; assay type: functional; in short: as §2
SR = experiment: Growth inhibition of human SR cells after 48 hrs by sulforhodamine B assay; assay type: functional; in short: as §2
EKVX = experiment: Growth inhibition of human EKVX cells after 48 hrs by sulforhodamine B assay; assay type: functional; in short: as §1
ACHN = experiment: Growth inhibition of human ACHN cells after 48 hrs by sulforhodamine B assay; assay type: functional; in short: as §1
TK-10 = experiment: Growth inhibition of human TK10 cells after 48 hrs by sulforhodamine B assay; assay type: functional; settings: TK-10, 48 h; in short: as §2
[1] = Growth inhibition of human […] cells after 48 hrs by sulforhodamine B assay; assay type: functional; in short: as §1
RXF 393 = experiment: Growth inhibition of human RXF393 cells after 48 hrs by sulforhodamine B assay; assay type: functional; settings: RXF 393, 48 h; in short: as §1
A549 = experiment: Growth inhibition of human A549 cells after 48 hrs by sulforhodamine B assay; assay type: functional; settings: A549, 48 h; in short: as §1
HT-29 = experiment: Growth inhibition of human HT-29 cells after 48 hrs by sulforhodamine B assay; assay type: functional; settings: HT-29, 48 h; in short: as §1
MT4 = experiment: Antiproliferative activity against human MT4 cells assessed as reduction of growth by MTT assay; assay type: functional, cell-based
In short: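 MT-4 lymphoblastoid T cells (ATCC) in RPMI 1640 with 10% FCS, penicillin/streptomycin, checked for mycoplasma. 1 × 10⁴ mock-infected cells per well with serial dilutions from a 100 mM DMSO stock. Incubated 4 days at 37 °C, viable cells counted by MTT. IC50 versus untreated controls by linear regression. Mean of three separate experiments.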

SF-295 = experiment: Growth inhibition of human SF295 cells after 48 hrs by sulforhodamine B assay; assay type: functional; settings: SF-295, 48 h; in short: as §1
MDA-MB-231 = experiment: Growth inhibition of human MDA-MB-231 cells after 48 hrs by sulforhodamine B assay; assay type: functional; settings: MDA-MB-231, 48 h; in short: as §1
CCRF-CEM = experiment: Growth inhibition of human CCRF-CEM cells after 48 hrs by sulforhodamine B assay; assay type: functional; in short: as §1
CAKI-1 = experiment: Growth inhibition of human Caki1 cells after 48 hrs by sulforhodamine B assay; assay type: functional; settings: CAKI-1, 48 h; in short: as §1
MOLT-4 = experiment: Growth inhibition of human MOLT4 cells after 48 hrs by sulforhodamine B assay; assay type: functional; settings: MOLT-4, 48 h; in short: as §1
SK-MEL-2 = experiment: Growth inhibition of human SK-MEL-2 cells after 48 hrs by sulforhodamine B assay; assay type: functional; settings: SK-MEL-2, 48 h; in short: as §1

Structure (SMILES): N#CC(C#N)=CN1CCN(C(=O)c2ccco2)C1=S
- GI50 (OVCAR-3): 11.2 µM
- GI50 (DU-145): 5.5 µM
- GI50 (SF-539): 2.5 µM
- GI50 (MCF7): 3.5 µM
- GI50 (IGROV-1): 6.6 µM
- GI50 (BT-549): 6.9 µM
- GI50 (NCI-H23): 5.8 µM
- GI50 (HCT-15): 5.2 µM
- GI50 (SF-268): 31.4 µM
- GI50 (SW-620): 5.6 µM
- GI50 (UACC-62): 8.8 µM
- GI50 (OVCAR-4): 20.1 µM
- GI50 (KM12): 4.1 µM
- GI50 (PC-3): 17.2 µM
- GI50 (LOX IMVI): 3.3 µM
- GI50 (K562): 6.6 µM
- GI50 (U-251): 6.6 µM
- GI50 (MDA-MB-435): 5.3 µM
- GI50 (NCI-H322M): 15.5 µM
- GI50 (SNB-75): 40.6 µM
- GI50 (OVCAR-8): 14.6 µM
- GI50 (HL-60(TB)): 19.8 µM
- GI50 (HOP-92): 22.4 µM
- GI50 (SK-MEL-5): 2.9 µM
- GI50 (UO-31): 10.5 µM
- GI50 (COLO 205): 16.5 µM
- GI50 (SK-MEL-28): 12.5 µM
- GI50 (Malme-3M): 47.8 µM
- GI50 (T47D): 21.2 µM
- GI50 (SK-OV-3): 33.1 µM
- GI50 (SNB-19): 38.7 µM
- GI50 (NCI-H460): 3.3 µM
- GI50 (SN12C): 3.1 µM
- GI50 (SR): 2 µM
- GI50 (EKVX): 11.9 µM
- GI50 (ACHN): 9.4 µM
- GI50 (TK-10): 4.6 µM
- GI50 [1]: 4.5 µM
- GI50 (RXF 393): 2.6 µM
- GI50 (A549): 13.5 µM
- GI50 (HT-29): 27.7 µM
- IC50 (MT4): 4.4 µM
- GI50 (SF-295): 31.3 µM
- GI50 (MDA-MB-231): 2.9 µM
- GI50 (CCRF-CEM): 79.7 µM
- GI50 (CAKI-1): 4.8 µM
- GI50 (MOLT-4): 5.2 µM
- GI50 (SK-MEL-2): 4.3 µM
